# Assay results taken from ChEMBL document CHEMBL2346506, “Cytotoxicity and modulation of cancer-related signaling by (Z)- and (E)-3,4,3',5'-tetramethoxystilbene isolated from Eugenia rigida” (J Nat Prod, 2013).
# The source made the active and inactive calls. No cut-off for these calls is given here.
# Tests used:
# [1] = biological target: T1, Nitric oxide synthase, inducible (Mus musculus, UniProt P29477); assay: Inhibition of iNOS in LPS-induced mouse RAW264.7 cells assessed as inhibition of […] at measured after 24 hrs; format: cell-based
# T1 sequence (P29477 whole entry): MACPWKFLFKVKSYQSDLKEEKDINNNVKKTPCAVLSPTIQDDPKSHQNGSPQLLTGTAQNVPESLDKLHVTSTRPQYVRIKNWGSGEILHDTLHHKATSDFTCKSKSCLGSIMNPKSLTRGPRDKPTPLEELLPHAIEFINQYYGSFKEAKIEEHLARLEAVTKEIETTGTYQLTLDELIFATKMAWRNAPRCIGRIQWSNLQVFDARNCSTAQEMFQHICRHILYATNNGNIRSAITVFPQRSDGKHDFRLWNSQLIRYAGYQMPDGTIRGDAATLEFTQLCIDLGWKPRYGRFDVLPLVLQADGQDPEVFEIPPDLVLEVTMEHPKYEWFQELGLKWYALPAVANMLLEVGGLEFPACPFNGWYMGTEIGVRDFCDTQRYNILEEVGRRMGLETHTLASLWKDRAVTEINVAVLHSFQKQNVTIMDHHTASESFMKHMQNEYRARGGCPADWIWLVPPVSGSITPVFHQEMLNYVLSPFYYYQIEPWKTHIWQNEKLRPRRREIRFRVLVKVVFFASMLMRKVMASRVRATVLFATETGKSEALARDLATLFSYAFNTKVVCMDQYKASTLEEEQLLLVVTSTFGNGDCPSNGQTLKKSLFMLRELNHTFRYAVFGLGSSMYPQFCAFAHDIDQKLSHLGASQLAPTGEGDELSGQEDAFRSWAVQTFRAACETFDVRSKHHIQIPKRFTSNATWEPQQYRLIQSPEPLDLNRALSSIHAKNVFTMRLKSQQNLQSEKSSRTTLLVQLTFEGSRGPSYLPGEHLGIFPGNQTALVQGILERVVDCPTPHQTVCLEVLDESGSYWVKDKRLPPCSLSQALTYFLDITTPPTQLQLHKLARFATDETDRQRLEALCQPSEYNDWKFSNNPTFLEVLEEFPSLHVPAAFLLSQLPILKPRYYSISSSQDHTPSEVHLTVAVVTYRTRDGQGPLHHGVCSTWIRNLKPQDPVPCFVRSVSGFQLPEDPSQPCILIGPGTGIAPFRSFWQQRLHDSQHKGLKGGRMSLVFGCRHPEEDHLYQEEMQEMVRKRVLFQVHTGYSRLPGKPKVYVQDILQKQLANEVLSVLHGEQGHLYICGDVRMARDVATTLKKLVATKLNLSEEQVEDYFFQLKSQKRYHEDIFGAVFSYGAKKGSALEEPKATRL
# In short: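 Mouse RAW 264.7 macrophages were seeded at 50 000 cells/well and grown 24 h. They were pretreated with samples for 30 min, then stimulated with LPS at 5 μg/mL for 24 h. Nitrite in the supernatant was measured by Griess reagent, and inhibition was calculated against the vehicle control. IC50 came from dose–response curves, with cytotoxicity checked in parallel.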
# [2] = system: HeLa; assay: Cytotoxicity against human HeLa cells assessed as growth inhibition measured after 48 hrs by Neutral Red dye assay
# [3] = Inhibition of E2F signaling pathway in human HeLa cells assessed as inhibition of PMA induced luciferase at 100 uM treated 30 mins before induction; format: cell-based
# In short: (§1)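 Reporter assay in cells transfected with pathway luciferase plasmids. Cells plated at 0.015 × 10⁶ per well in 10% FBS, switched after 24 h to DMEM with 1% FBS, then transfected. 24 h after transfection, compound (final 40, 60, 80 or 100 μM) was added, followed 30 min later by inducer (IL-6, TGF-β, wnt3a or PMA). Luciferase was read 4 or 6 h after induction (6 h for Notch, Wnt, Hedgehog). Value is the IC50 or the lowest concentration giving maximal 50–60% inhibition; two independent experiments.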
# [4] = system: HeLa; assay: Inhibition of smad3/4 signaling pathway in human HeLa cells assessed as measured as lowest concentration required 50 to 60 % inhibition of TGF-beta induced luciferase treated 30 mins before induction; format: functional; in short: as §1
# [5] = system: HeLa; assay: Inhibition of Stat3 signaling pathway in human HeLa cells assessed as inhibition of IL-6 induced luciferase treated 30 mins before induction; format: functional, cell-based; in short: as §1
# [6] = system: SK-OV-3; assay: Cytotoxicity against human SKOV3 cells assessed as growth inhibition measured at 100 uM after 48 hrs by […] assay; format: functional, cell-based
# [7] = system: HeLa; assay: Inhibition of Stat3 signaling pathway in human HeLa cells assessed as measured as lowest concentration required 50 to 60 % inhibition of IL-6 induced luciferase treated 30 mins before induction; format: functional; in short: as §1
# [8] = system: HL-60; assay: Inhibition of PMA induced ROS generation in human HL60 cells assessed as inhibition of ROA mediated oxidation of DCFH at 100 uM; format: functional, cell-based
# In short: (§2)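 HL-60 cells (0.8 × 10⁶/mL) in RPMI-1640 with 10% FBS were pretreated 30 min with compound (0.4–100 μM). PMA (100 ng/mL) was then added for 30 min, followed by DCFH-DA (5 μg/mL) for 15 min. DCF fluorescence read at Ex 485 / Em 530 nm and compared with vehicle control. Trolox served as positive control.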
# [9] = Inhibition of Wnt signaling pathway in human HeLa cells assessed as inhibition of Wnt3a induced luciferase treated 30 mins before induction; format: cell-based; in short: as §1
# [10] = system: Vero; assay: Cytotoxicity against african green monkey Vero cells assessed as growth inhibition measured after 48 hrs by Neutral Red dye assay; settings: Chlorocebus sabaeus
# [11] = Inhibition of NFkappaB signaling pathway in human HeLa cells assessed as measured as lowest concentration required 50 to 60 % inhibition of PMA induced luciferase treated 30 mins before induction; format: cell-based; in short: as §1
# [12] = biological target: T2, Nitric oxide synthase, inducible (Mus musculus) (UniProt P29477); assay: Inhibition of iNOS in LPS-induced mouse RAW264.7 cells assessed as inhibition of […] up to 33.3 uM measured after 24 hrs; format: cell-based
# T2 sequence (whole entry): T1 sequence (P29477 whole entry)
# In short: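 RAW 264.7 macrophages seeded at 50 000 per well and grown 24 h. Compound added 30 min before LPS (5 μg/mL), then cells incubated a further 24 h. Nitrite in the supernatant measured with Griess reagent relative to vehicle control. Parthenolide served as positive control; cytotoxicity checked in parallel.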
# [13] = Inhibition of Wnt signaling pathway in human HeLa cells assessed as measured as lowest concentration required 50 to 60 % inhibition of Wnt3a induced luciferase treated 30 mins before induction; format: cell-based; in short: as §1
# [14] = Inhibition of Ets signaling pathway in human HeLa cells assessed as inhibition of PMA induced luciferase treated 30 mins before induction; format: cell-based; in short: as §1
# [15] = Inhibition of AP1 signaling pathway in human HeLa cells assessed as inhibition of PMA induced luciferase treated 30 mins before induction; format: cell-based; in short: as §1
# [16] = Inhibition of Hedgehog signaling pathway in human HeLa cells assessed as inhibition of PMA induced luciferase at 100 uM treated 30 mins before induction; format: cell-based; in short: as §1
# [17] = system: KB; assay: Cytotoxicity against human KB cells assessed as growth inhibition measured after 48 hrs by Neutral Red dye assay
# [18] = Inhibition of Notch signaling pathway in human HeLa cells assessed as measured as lowest concentration required 50 to 60 % inhibition of PMA induced luciferase treated 30 mins before induction; format: cell-based; in short: as §1
# [19] = Inhibition of Notch signaling pathway in human HeLa cells assessed as inhibition of PMA induced luciferase treated 30 mins before induction; format: cell-based; in short: as §1
# [20] = system: HeLa; assay: Inhibition of smad3/4 signaling pathway in human HeLa cells assessed as inhibition of TGF-beta induced luciferase treated 30 mins before induction; format: functional, cell-based; in short: as §1
# [21] = system: SK-MEL; assay: Cytotoxicity against human SK-MEL cells assessed as growth inhibition measured after 48 hrs by Neutral Red dye assay
# [22] = biological target: Forkhead box protein O1 (Homo sapiens) (UniProt Q12778); assay: Inhibition of FoxO signaling pathway in human HeLa cells assessed as inhibition of luciferase at 100 uM […]; format: cell-based
# Chain of Forkhead box protein O1 (Homo sapiens) (Q12778 whole entry): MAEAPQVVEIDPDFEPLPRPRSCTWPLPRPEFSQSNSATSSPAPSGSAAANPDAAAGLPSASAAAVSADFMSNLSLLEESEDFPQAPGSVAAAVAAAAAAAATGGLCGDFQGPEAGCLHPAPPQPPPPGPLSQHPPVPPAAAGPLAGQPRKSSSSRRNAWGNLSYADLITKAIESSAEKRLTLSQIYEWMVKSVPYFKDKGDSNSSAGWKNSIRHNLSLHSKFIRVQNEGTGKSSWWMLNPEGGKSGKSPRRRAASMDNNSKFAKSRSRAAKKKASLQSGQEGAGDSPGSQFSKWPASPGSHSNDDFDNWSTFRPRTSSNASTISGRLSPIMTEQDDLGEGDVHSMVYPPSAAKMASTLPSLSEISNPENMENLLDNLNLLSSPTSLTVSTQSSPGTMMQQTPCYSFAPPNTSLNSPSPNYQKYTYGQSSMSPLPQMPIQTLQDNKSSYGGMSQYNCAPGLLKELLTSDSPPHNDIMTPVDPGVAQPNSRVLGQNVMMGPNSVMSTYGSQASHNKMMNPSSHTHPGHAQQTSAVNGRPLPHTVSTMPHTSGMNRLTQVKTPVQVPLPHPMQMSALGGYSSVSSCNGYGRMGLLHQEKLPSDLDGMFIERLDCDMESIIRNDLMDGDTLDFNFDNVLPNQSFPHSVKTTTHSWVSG
# [23] = biological target: Myc proto-oncogene protein (Homo sapiens) (UniProt P01106); assay: Inhibition of Myc signaling pathway in human HeLa cells assessed as measured as lowest concentration required 50 to 60 % inhibition of PMA induced luciferase treated 30 mins before induction; format: cell-based; in short: as §1
# Chain of Myc proto-oncogene protein (Homo sapiens) (P01106 whole entry): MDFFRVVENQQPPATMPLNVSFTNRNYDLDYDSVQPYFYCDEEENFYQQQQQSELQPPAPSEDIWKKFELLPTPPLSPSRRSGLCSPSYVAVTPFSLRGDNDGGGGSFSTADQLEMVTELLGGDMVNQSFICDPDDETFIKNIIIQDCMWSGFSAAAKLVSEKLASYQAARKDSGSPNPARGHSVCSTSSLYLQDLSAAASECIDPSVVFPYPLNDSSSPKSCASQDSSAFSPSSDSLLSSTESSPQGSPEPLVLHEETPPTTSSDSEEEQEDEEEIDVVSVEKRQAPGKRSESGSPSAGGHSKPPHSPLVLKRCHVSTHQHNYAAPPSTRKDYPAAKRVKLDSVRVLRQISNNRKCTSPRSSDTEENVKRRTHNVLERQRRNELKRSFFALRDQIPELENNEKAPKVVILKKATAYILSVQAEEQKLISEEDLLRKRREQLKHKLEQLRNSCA
# [24] = Inhibition of AP1 signaling pathway in human HeLa cells assessed as measured as lowest concentration required 50 to 60 % inhibition of PMA induced luciferase treated 30 mins before induction; format: cell-based; in short: as §1
# [25] = system: LLC-PK1; assay: Cytotoxicity against pig LLC-PK1 cells assessed as growth inhibition measured after 48 hrs by Neutral Red dye assay; settings: Sus scrofa, LLC-PK1, 48 h
# [26] = system: BT-549; assay: Cytotoxicity against human BT549 cells assessed as growth inhibition measured after 48 hrs by Neutral Red dye assay; settings: BT-549, 48 h
# [27] = Inhibition of NFkappaB signaling pathway in human HeLa cells assessed as inhibition of PMA induced luciferase treated 30 mins before induction; format: cell-based; in short: as §1
# [28] = Inhibition of Ets signaling pathway in human HeLa cells assessed as measured as lowest concentration required 50 to 60 % inhibition of PMA induced luciferase treated 30 mins before induction; format: cell-based; in short: as §1
# [29] = system: HL-60; assay: Cytotoxicity against human HL60 cells assessed as growth inhibition measured after 48 hrs by XTT assay; format: functional, cell-based; settings: HL-60, 48 h
# [30] = system: SK-OV-3; assay: Cytotoxicity against human SKOV3 cells assessed as growth inhibition measured after 48 hrs by Neutral Red dye assay; settings: SK-OV-3, 48 h
# [31] = system: HeLa; assay: Inhibition of Stat3 signaling pathway in human HeLa cells assessed as inhibition of IL-6 induced luciferase at 100 uM treated 30 mins before induction; format: functional; in short: as §1
# [32] = Inhibition of AP1 signaling pathway in human HeLa cells assessed as inhibition of PMA induced luciferase at 100 uM treated 30 mins before induction; format: cell-based; in short: as §1
# [33] = Inhibition of Notch signaling pathway in human HeLa cells assessed as inhibition of PMA induced luciferase at 100 uM treated 30 mins before induction; format: cell-based; in short: as §1
# [34] = Inhibition of NFkappaB signaling pathway in human HeLa cells assessed as inhibition of PMA induced luciferase at 100 uM treated 30 mins before induction; format: cell-based; in short: as §1
# [35] = Inhibition of Ets signaling pathway in human HeLa cells assessed as inhibition of PMA induced luciferase at 100 uM treated 30 mins before induction; format: cell-based; in short: as §1
# [36] = biological target: Myc proto-oncogene protein (Homo sapiens) (UniProt P01106); assay: Inhibition of Myc signaling pathway in human HeLa cells assessed as inhibition of PMA induced luciferase at 100 uM treated 30 mins before induction; format: cell-based; in short: as §1
# [37] = system: HL-60; assay: Inhibition of PMA induced ROS generation in human HL60 cells assessed as inhibition of ROA mediated oxidation of DCFH; format: functional, cell-based; in short: as §2
smiles,measurement,setting,value
C=C1C(=O)O[C@@H]2C3O[C@]3(C)CC/C=C(\C)CC[C@@H]12 (stereo partly drawn),IC50,[1],8 µM
"COc1cc(/C=C\c2ccc(OC)c(OC)c2)cc(OC)c1 [(Z)-3,4,3',5'-TETRAMETHOXYSTILBENE]",IC50,[2],3.6 µM
same,inhibition,[3],< 40%
same,MED,[4],55 µM
same,IC50,[5],50 µM
same,growth inhibition (GI),[6],inactive
same,MED,[7],77 µM
same,inhibition,[8],inactive
same,IC50,[9],40 µM
same,IC50,[10],> 33.3 µM
same,MED,[11],80 µM
same,inhibition,[12],inactive
same,MED,[13],50 µM
same,IC50,[14],40 µM
same,IC50,[15],80 µM
same,inhibition,[16],< 40%
same,IC50,[17],4.3 µM
same,MED,[18],40 µM
same,IC50,[19],40 µM
same,IC50,[20],40 µM
same,IC50,[21],4.3 µM
same,inhibition,[22],< 40%
same,MED,[23],65 µM
same,MED,[24],80 µM
same,IC50,[25],6 µM
same,IC50,[26],4 µM
same,IC50,[27],80 µM
same,MED,[28],65 µM
same,IC50,[29],4.3 µM
COc1cccc2c1C(=O)c1c(O)c3c(c(O)c1C2=O)C[C@@](O)(C(=O)CO)C[C@@H]3O[C@H]1C[C@H](N)[C@H](O)[C@H](C)O1 [DOXORUBICIN],IC50,[2],3.9 µM
same,IC50,[30],2.6 µM
same,IC50,[10],> 9.2 µM
same,IC50,[17],3.8 µM
same,IC50,[21],1.5 µM
same,IC50,[25],1.6 µM
same,IC50,[26],3.7 µM
COc1ccc(/C=C/c2cc(OC)cc(OC)c2)cc1 [TRISMETHOXYRESVERATROL],IC50,[2],13.3 µM
same,inhibition,[3],inactive
same,inhibition,[31],inactive
same,IC50,[30],55.5 µM
same,IC50,[10],26.7 µM
same,inhibition,[32],inactive
same,inhibition,[33],inactive
same,inhibition,[16],inactive
same,IC50,[17],17.7 µM
same,inhibition,[34],inactive
same,IC50,[21],12.2 µM
same,inhibition,[22],inactive
same,inhibition,[35],inactive
same,inhibition,[36],inactive
same,IC50,[25],20 µM
same,IC50,[26],15.6 µM
Cc1c(C)c2c(c(C)c1O)CCC(C)(C(=O)O)O2 (stereo not drawn) [TROLOX],IC50,[37],1.4 µM
